Laboratory results from article PMC4425413 (The Biochemical journal, 2015).

How the values were obtained:
HeLa cells = assay: STS-induced apoptosis; type: cell-based; details: 100 nM STS 20 h without the peptides
Summary of the method: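 HeLa cells in DMEM + 10% FBS, grown to 70%–80% confluence. Apoptosis induced with 100 nM staurosporine for 20 h; untreated cells as control. Early apoptosis scored by Annexin V–FITC staining, late apoptosis by TUNEL, as percentage of cells. Means + S.D. from three independent experiments.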

[1] = tested on: selenite-induced cataracts in rats; assay: Selenite cataract in rat pups; type: in vivo, Sprague–Dawley rat; details: selenite alone compared with untreated controls

SMILES | early-stage apoptosis (% of the cells), inducer alone (HeLa cells; Annexin V–FITC) [%] | late stage apoptosis (% of the cells), inducer alone (HeLa cells; TUNEL) [%] | total soluble lens proteins, selenite alone ([1]; Fig 9B) | lens GSH content, selenite alone ([1]; Fig 9C)
CN[C@@H]1C[C@H]2O[C@@](C)([C@@H]1OC)n1c3ccccc3c3c4c(c5c6ccccc6n2c5c31)C(=O)NC4 [STS, staurosporine] | 14 | 5 | – | –
O=[Se]([O-])[O-].[Na+].[Na+] [sodium selenite] | – | – | reduction | reduction
